According to ChEMBL document CHEMBL4052683, “The discovery of benzoxazine sulfonamide inhibitors of NaV1.7: Tools that bridge efficacy and target engagement” (Bioorg Med Chem Lett, 2017):
Active and inactive are the calls of the source. The rule behind the calls is not given here.

Key:
[1] = molecular target: T1, Sodium channel protein type 9 subunit alpha (Homo sapiens, UniProt Q15858); assay: Displacement of (P)-1-(30-chloro-2-fluoro-5,50-dimethoxy-[1,10biphenyl]-4-yl)-N-(isoxazol-3-yl)-2-oxo-1,2-dihydroquinoline-6-sulfonamide[50-methoxy-C3H3] from human NaV1.7 expressed in HEK293 cell membranes incubated for 1 hr by beta counting method
Procedure, shortened: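 Human NaV1.7 radioligand displacement using the tritiated 5'-methoxy-labelled dihydroquinoline sulfonamide ligand, which binds the VSDIV pocket.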

[2] = Ratio of unbound plasma concentration in C57BL/6 mouse model of histamine-induced pruritus at 60 mg/kg, po to IC50 for mouse Nav1.7 by whole cell voltage clamp method
Procedure, shortened: (§1)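 The formalin arm received 2% formalin subcutaneously into the dorsal hind paw, and total phase II licking and lifting was scored. The pruritus arm was dosed 120 min before histamine (8.15mM, intradermal, nape of neck), and scratch bouts were counted over 0-30 min. Unbound plasma concentration was determined at each dose.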

[3] = Half life in rat at 0.5 mg/kg, iv by LC-MS/MS method; type: ADME, organism-based; details: in vivo
Procedure, shortened: (§2)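 Male rats got 0.5 mg/kg IV as a DMSO solution. Unbound clearance was taken as rat clearance divided by the unbound fraction from equilibrium dialysis.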

[4] = Cmax in rat at 10 mg/kg, po by LC-MS/MS method; type: ADME, organism-based; set-up: dose 10 mg/kg, route oral; details: in vivo
Mus musculus [5] = assay: Analgesic activity in C57BL/6 mouse model of formalin-induced nociception behavior assessed as reduction in formalin-evoked paw lifting/licking at 30 to 100 mg/kg, po; type: functional, organism-based
Procedure, shortened: (§3)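 Male C57BL/6 mice got 30, 60 or 100 mg/kg PO in 30% (w/v) hydroxypropyl β-cyclodextrin in water, pH 10.0 with KOH. Formalin (2%) was injected subcutaneously into the dorsal hind paw, and total phase II paw licking and lifting were scored. Morphine sulfate 3 mg/kg SC served as control. Unbound plasma concentration was divided by the mouse NaV1.7 IC50.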

Plasma [6] = assay: Plasma concentration in C57BL/6 mouse model of formalin-induced nociception behavior at 60 mg/kg, po; type: ADME, organism-based; details: in vivo; procedure, shortened: as §3
[7] = molecular target: Sodium channel protein type 9 subunit alpha (Mus musculus, UniProt Q62205); assay: Inhibition of mouse NaV1.7 by whole cell voltage clamp method
Procedure, shortened: (§4)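 PatchXpress electrophysiology was run with a protocol giving about 20% channel inactivation. At least four concentrations at half-log spacing were applied one at a time, with washout, current recovery and holding voltage reset between each. Data were pooled from at least 10 cells, with 2–3 points per concentration, and fitted with a 4-parameter Hill curve to give one IC50.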

[8] = molecular target: Sodium channel protein type 9 subunit alpha (Rattus norvegicus, UniProt O08562); assay: Inhibition of rat NaV1.7 by cell based whole cell voltage clamp method; procedure, shortened: as §4
Plasma [9] = assay: Unbound plasma concentration in C57BL/6 mouse model of histamine-induced pruritus at 60 mg/kg, po; type: ADME, organism-based; details: in vivo; procedure, shortened: as §1
[10] = molecular target: T1, Sodium channel protein type 9 subunit alpha; assay: Inhibition of human NaV1.7 expressed in HEK293 cells at holding potential of -125 mV with test potentials to -10 mV by whole cell voltage clamp method; type: cell-based
Rattus norvegicus = assay: Analgesic activity in Sprague-Dawley rat model of formalin-induced nociception behavior assessed as reduction in formalin-evoked paw flinching at 100 mg/kg, po; type: functional
Procedure, shortened: (§5)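 Sprague Dawley rats got 10, 30 or 100 mg/kg PO in 30% (w/v) hydroxypropyl β-cyclodextrin, pH 10.0 with KOH. Total phase II formalin-induced flinches were counted. Morphine sulfate 2 mg/kg SC served as control. Unbound plasma levels were measured and compared with the rat NaV1.7 IC50.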

Plasma [11] = assay: Unbound plasma concentration in C57BL/6 mouse model of histamine-induced pruritus at 30 mg/kg, po; type: ADME, organism-based; details: in vivo; procedure, shortened: as §1
[12] = Ratio of unbound plasma concentration in Sprague-Dawley rat model of formalin-induced nociception behavior at 10 mg/kg, po to IC50 for rat Nav1.7 by whole cell voltage clamp method
Procedure, shortened: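 Total phase II formalin-induced flinches were scored. Unbound plasma concentration was determined at each dose and related to the rat NaV1.7 IC50.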

[13] = Half life in mouse at 30 mg/kg, po by LC-MS/MS method; type: ADME, organism-based; details: in vivo
[14] = Cmax in mouse at 30 mg/kg, po by LC-MS/MS method; type: ADME, organism-based; set-up: dose 30 mg/kg, route oral; details: in vivo
Plasma [15] = assay: Plasma concentration in Sprague-Dawley rat model of formalin-induced nociception behavior at 10 mg/kg, po; type: ADME, organism-based; details: in vivo; procedure, shortened: as §5
[16] = Oral bioavailability in rat at 10 mg/kg by LC-MS/MS method; type: ADME, organism-based; details: in vivo
Plasma [17] = assay: Plasma concentration in C57BL/6 mouse model of histamine-induced pruritus at 100 mg/kg, po; type: ADME, organism-based; details: in vivo
Procedure, shortened: (§6)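 Male C57BL/6 mice got 30, 60 or 100 mg/kg PO in 30% hydroxypropyl β-cyclodextrin, pH 10.0, 120 min before the test. Histamine (8.15mM) was given intradermally to the nape of the neck just before testing, and scratch bouts were counted over 0–30 min. Diphenhydramine 30 mg/kg PO in water, 90 min before, served as control. Unbound plasma concentrations were measured.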

Plasma [18] = assay: Plasma concentration in C57BL/6 mouse model of histamine-induced pruritus at 60 mg/kg, po; type: ADME, organism-based; details: in vivo; procedure, shortened: as §6
Plasma [19] = assay: Unbound plasma concentration in C57BL/6 mouse model of formalin-induced nociception behavior at 30 mg/kg, po; type: ADME, organism-based; details: in vivo; procedure, shortened: as §1
[20] = Ratio of unbound plasma concentration in C57BL/6 mouse model of histamine-induced pruritus at 100 mg/kg, po to IC50 for mouse Nav1.7 by whole cell voltage clamp method; procedure, shortened: as §1
Mus musculus [21] = assay: Anti-pruritic activity in C57BL/6 mouse model of histamine-induced pruritus assessed as reduction in histamine-induced scratching at 100 mg/kg, po dosed 120 mins before test; type: functional; procedure, shortened: as §6
Plasma [22] = assay: Plasma concentration in C57BL/6 mouse model of formalin-induced nociception behavior at 100 mg/kg, po; type: ADME, organism-based; details: in vivo; procedure, shortened: as §3
Mus musculus [23] = assay: Analgesic activity in C57BL/6 mouse model of formalin-induced nociception behavior assessed as reduction in formalin-evoked paw lifting/licking at 60 mg/kg, po; type: functional; procedure, shortened: as §3
[24] = Clearance in pooled human liver microsomes at 1 uM in presence of NADPH by LC-MS/MS method; type: ADME, microsome; details: read-out: CLH
Plasma [25] = assay: Plasma concentration in Sprague-Dawley rat model of formalin-induced nociception behavior at 30 mg/kg, po; type: ADME, organism-based; details: in vivo; procedure, shortened: as §5
Plasma [26] = assay: Plasma concentration in C57BL/6 mouse model of formalin-induced nociception behavior at 30 mg/kg, po; type: ADME, organism-based; details: in vivo; procedure, shortened: as §3
[27] = Unbound fraction in rat plasma at 5 uM by ultracentrifugation and LC-MS/MS method; type: ADME, cell-free
[28] = Clearance in rat at 0.5 mg/kg, iv by LC-MS/MS method; type: ADME, organism-based; details: in vivo; procedure, shortened: as §2
[29] = Unbound fraction in mouse plasma at 5 uM by ultracentrifugation and LC-MS/MS method; type: ADME, cell-free
[30] = Clearance in pooled rat liver microsomes at 1 uM in presence of NADPH by LC-MS/MS method; type: ADME, microsome; details: read-out: CLH
[31] = molecular target: Histamine H2 receptor (Homo sapiens) (UniProt P25021); assay: Displacement of [125I]APT from human recombinant histamine H2 receptor expressed in CHO cells at 10 uM by radioligand displacement assay; type: cell-based
[32] = AUC (infinity) in mouse at 30 mg/kg, po by LC-MS/MS method; type: ADME, organism-based; set-up: dose 30 mg/kg, time infinity, route oral; details: in vivo

T1 sequence (Q15858 whole entry): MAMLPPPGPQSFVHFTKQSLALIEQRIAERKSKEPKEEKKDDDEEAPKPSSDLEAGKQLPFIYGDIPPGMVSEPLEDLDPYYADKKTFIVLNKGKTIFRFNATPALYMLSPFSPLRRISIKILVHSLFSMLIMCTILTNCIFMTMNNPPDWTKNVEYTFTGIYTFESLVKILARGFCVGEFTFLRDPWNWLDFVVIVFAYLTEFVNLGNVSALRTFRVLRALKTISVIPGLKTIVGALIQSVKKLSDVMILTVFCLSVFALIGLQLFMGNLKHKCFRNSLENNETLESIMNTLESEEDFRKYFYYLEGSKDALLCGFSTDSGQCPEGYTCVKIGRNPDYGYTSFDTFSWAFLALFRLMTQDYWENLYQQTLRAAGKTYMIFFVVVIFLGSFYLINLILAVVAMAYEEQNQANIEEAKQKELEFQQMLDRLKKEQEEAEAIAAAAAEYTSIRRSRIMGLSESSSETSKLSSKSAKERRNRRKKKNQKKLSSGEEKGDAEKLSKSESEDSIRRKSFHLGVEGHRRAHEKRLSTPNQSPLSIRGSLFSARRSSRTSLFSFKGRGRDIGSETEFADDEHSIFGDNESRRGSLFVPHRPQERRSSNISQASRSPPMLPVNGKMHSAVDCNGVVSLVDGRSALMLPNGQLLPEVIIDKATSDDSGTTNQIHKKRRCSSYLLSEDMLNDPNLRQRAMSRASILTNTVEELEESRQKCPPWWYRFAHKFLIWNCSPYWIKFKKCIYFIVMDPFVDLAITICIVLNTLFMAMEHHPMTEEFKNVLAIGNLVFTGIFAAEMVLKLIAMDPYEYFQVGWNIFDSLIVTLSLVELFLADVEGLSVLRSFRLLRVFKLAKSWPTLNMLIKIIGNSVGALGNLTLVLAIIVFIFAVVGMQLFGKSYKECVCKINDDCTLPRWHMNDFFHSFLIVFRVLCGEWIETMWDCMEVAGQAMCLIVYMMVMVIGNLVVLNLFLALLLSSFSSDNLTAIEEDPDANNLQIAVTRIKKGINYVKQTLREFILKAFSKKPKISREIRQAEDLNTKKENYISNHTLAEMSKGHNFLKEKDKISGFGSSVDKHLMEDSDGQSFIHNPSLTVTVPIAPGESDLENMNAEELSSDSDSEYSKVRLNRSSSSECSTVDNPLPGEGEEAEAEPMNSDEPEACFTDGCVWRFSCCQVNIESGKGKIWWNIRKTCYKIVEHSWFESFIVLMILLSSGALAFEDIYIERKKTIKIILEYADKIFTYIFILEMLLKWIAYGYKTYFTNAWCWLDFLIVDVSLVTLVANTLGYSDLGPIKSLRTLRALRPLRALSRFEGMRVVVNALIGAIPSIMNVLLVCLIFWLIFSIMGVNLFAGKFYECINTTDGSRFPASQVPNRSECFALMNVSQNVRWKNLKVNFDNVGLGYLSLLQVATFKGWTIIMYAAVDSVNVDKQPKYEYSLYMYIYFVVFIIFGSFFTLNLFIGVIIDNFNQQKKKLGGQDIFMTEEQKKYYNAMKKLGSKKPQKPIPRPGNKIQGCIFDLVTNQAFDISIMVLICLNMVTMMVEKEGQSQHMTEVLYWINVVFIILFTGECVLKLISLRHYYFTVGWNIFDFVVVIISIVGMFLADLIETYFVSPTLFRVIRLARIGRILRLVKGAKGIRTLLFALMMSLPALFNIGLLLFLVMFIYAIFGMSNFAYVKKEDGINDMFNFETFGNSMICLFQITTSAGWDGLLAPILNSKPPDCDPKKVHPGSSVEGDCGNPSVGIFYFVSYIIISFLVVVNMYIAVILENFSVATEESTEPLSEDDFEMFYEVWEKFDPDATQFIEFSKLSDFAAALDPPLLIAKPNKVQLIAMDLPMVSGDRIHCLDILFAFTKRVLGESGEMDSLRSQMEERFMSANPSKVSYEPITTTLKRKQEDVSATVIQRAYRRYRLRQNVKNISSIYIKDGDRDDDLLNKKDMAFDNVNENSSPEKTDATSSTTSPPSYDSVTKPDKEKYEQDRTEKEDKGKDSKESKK
Sequence of Sodium channel protein type 9 subunit alpha (Mus musculus, UniProt Q62205) (Q62205 whole entry): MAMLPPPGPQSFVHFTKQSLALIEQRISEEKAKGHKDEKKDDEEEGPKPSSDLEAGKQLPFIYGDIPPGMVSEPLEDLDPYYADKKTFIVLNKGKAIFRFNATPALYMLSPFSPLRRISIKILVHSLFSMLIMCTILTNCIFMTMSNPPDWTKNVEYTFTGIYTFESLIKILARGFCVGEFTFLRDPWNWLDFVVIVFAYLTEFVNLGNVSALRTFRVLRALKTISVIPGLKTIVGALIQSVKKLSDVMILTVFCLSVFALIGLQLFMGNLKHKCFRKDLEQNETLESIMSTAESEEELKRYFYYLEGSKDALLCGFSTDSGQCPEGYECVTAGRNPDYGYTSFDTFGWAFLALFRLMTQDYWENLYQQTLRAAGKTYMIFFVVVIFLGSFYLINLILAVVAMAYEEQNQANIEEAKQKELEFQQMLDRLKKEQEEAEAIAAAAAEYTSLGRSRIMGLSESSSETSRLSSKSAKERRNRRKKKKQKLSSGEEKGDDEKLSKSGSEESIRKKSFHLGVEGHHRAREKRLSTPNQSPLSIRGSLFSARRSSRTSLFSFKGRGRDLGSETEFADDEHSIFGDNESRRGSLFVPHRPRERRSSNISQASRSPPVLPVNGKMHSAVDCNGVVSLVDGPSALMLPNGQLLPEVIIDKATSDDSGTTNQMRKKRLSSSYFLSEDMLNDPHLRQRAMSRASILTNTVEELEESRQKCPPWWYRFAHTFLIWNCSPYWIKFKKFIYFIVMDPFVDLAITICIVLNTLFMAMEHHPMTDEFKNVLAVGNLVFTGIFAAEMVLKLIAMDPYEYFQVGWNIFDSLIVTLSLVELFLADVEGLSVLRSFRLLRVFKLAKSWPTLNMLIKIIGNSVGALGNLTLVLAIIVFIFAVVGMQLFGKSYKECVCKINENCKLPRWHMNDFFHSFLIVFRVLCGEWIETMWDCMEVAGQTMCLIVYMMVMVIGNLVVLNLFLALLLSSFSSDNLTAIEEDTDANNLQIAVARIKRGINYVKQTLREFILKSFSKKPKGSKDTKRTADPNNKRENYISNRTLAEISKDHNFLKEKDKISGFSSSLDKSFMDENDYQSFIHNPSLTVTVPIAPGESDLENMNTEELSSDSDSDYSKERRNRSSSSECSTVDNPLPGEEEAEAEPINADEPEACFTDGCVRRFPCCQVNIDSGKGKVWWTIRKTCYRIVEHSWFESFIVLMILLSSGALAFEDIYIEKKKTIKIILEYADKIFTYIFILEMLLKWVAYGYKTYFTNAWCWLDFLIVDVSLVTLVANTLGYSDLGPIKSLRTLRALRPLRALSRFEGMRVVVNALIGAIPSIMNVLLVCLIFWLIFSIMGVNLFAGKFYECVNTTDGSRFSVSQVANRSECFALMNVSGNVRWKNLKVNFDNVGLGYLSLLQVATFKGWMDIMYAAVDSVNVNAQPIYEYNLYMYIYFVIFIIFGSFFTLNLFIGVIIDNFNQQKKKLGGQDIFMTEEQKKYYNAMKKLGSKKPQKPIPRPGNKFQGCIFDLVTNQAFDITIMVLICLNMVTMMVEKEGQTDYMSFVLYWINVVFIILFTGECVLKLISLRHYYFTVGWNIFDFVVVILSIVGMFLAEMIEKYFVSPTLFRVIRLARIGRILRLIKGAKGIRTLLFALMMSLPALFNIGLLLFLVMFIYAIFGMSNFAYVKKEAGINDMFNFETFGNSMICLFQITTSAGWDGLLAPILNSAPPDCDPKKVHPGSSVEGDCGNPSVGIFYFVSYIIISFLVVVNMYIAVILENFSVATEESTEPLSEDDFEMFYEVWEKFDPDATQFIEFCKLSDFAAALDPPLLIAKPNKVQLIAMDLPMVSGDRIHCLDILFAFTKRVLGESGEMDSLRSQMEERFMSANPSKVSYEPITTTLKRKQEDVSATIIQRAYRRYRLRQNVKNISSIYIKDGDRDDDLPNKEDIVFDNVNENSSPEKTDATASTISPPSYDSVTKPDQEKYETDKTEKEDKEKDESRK
Sequence of Histamine H2 receptor (Homo sapiens) (P25021 whole entry): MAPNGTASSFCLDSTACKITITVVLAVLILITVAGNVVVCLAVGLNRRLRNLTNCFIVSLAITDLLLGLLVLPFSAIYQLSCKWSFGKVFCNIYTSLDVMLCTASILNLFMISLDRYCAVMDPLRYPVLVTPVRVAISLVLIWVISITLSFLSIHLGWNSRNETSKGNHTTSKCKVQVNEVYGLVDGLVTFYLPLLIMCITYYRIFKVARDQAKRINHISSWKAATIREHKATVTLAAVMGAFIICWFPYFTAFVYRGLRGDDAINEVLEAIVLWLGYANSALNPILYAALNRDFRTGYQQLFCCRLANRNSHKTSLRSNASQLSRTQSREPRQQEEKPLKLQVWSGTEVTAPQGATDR

IC50 [1]: 37 nM | half-life [3]: 3.6 h | Cmax [4]: 0.95 to 0.99 µM | concentration (Plasma [6]): 100 µM | IC50 [7]: 60 nM | IC50 [8]: 67 nM | Cp(f) (Plasma [9]): 0.66 µM | IC50 [10]: 140 nM | Cp(f) (Plasma [11]): 0.37 µM | half-life [13]: 7.1 h | Cmax [14]: 58 µM | concentration (Plasma [15]): 1.7 µM | bioavailability [16]: 57% | concentration (Plasma [17]): 113 µM | concentration (Plasma [18]): 109 µM | Cp(f) (Plasma [19]): 0.3 µM | concentration (Plasma [22]): 150 µM | microsomal CLint at 1 µM [24]: < 14 µL/min/mg | concentration (Plasma [25]): 4.2 µM | concentration (Plasma [26]): 51 µM | fraction unbound at 5 µM [27]: 0.015 | clearance [28]: 10 mL/min/kg | fraction unbound at 5 µM [29]: 0.006 | microsomal CLint at 1 µM [30]: < 14 µL/min/mg | inhibition [31]: inactive | AUC(0-inf) [32]: 790 µM·h
SMILES: N#Cc1cc(C(F)(F)F)ccc1N1CCOc2cc(S(=O)(=O)Nc3nccs3)c(F)cc21
Ratio [2]: 10 | inhibition (Mus musculus [5]): Dose-dependent effect | MPE (Rattus norvegicus): 70% | Ratio [12]: 0.5 | Ratio [20]: 11 | MPE (Mus musculus [21]): 80% | MPE (Mus musculus [23]): 45%
